Measured values gathered from unrelated publications.
Lines come from different studies, so protocols differ.
Target: Protein kinase C iota type (PRKCI, Homo sapiens, UniProt P41743)
Sequence (P41743 1-596, as in one of the studies): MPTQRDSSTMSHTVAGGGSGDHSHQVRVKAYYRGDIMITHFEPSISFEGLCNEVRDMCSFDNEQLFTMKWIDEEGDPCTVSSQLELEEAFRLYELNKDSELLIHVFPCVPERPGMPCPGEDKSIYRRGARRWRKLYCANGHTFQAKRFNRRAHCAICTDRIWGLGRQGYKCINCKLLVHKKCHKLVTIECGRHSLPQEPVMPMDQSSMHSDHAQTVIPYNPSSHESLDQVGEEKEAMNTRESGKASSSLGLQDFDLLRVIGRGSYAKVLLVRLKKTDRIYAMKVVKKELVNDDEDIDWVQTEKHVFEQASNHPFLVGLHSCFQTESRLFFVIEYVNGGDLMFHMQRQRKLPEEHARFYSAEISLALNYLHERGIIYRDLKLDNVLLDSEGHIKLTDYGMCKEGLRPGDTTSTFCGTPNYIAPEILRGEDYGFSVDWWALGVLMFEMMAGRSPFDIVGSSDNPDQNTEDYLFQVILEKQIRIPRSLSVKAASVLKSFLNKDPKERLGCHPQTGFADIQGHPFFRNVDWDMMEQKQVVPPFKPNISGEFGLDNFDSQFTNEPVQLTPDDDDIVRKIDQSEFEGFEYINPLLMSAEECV

COc1cnc(Nc2cccc(S(N)(=O)=O)c2)nc1N1CCN(c2ccccc2)C(=O)C1
remaining binding (binding, competition with immobilised ligand; 1 µM): 96%

O=C(NCCCN1CCOCC1)c1ccc(Nc2ncc(Cl)c(-c3ccc(Cl)s3)n2)cc1
remaining binding (binding, competition with immobilised ligand; 1 µM): 98%

COc1ncc2cc3ccccc3nc2c1C#N
remaining binding (cell-free assay, competition with immobilised ligand; 5 µM): 100%

F[C@@H]1CCN(c2nccc(-c3cnn4ncccc34)n2)C1
remaining binding (binding; 1 µM): 100%

O=C(c1ccc(Nc2nccc(-c3cc4ccccc4s3)n2)cc1)N1CCC(N2CCCC2)CC1
remaining binding (binding, competition with immobilised ligand; 1 µM): 54%

CN(C)c1ncnc(-c2ccc3nc(Nc4cc(CN5CCN(C(=O)CC(F)(F)F)CC5)ccn4)[nH]c3c2)c1Cl
remaining binding (cell-free assay, competition with immobilised ligand; 1 µM): 79%

C=CC(=O)N1CCC(C(=O)NCC(=O)N2CCN(c3nc(-c4cnc(N)nc4C(F)F)nc(N4CCOCC4)n3)CC2)CC1
remaining binding (binding, competition with immobilised ligand; 1 µM): 95%

CCN1CCN(Cc2ccc(C(=O)Nc3ccc(C)c(Oc4ccc5c(c4)CC(=O)N5)c3)cc2C(F)(F)F)CC1
remaining binding (binding, competition with immobilised ligand; 1 µM): 100%

c1cnn2ncc(-c3ccnc(N4CCC45COC5)n3)c2c1
remaining binding (binding; 1 µM): 58%

O=C(Nc1cccnn1)N1CC(C/C=C/c2cncc(Oc3ccc(C(F)(F)F)cn3)n2)C1
remaining binding (cell-free assay, competition with immobilised ligand; 1 µM): 96%

O=C(c1ccc(Nc2ncc(Cl)c(-c3cc4ccccc4s3)n2)cc1)N1CCC(N2CCCC2)CC1
remaining binding (binding, competition with immobilised ligand; 1 µM): 72%

C[C@@H](c1ccc(-n2cnc3c(N)ncnc32)cc1)N1CCc2nn(C)c(Cc3ccccc3)c2C1=O
remaining binding (binding, competition with immobilised ligand; 0.1 µM): 82%

CC1CCCN1c1nccc(-c2cnn3ncccc23)n1 (stereo not drawn)
remaining binding (binding; 1 µM): 100%

CN([C@@H]1CCc2c(CC(=O)O)c3ccccc3n2C1)S(=O)(=O)c1ccc(F)cc1
remaining binding (cell-free assay, competition with immobilised ligand; 1 µM): 100%

COc1ccnn2ncc(-c3ccnc(N(C)C)n3)c12
remaining binding (binding; 1 µM): 74%

NS(=O)(=O)c1cc(NC(=O)C2(c3ccccc3Cl)CC2)ccc1Oc1cccc(Cl)c1
remaining binding (cell-free assay, competition with immobilised ligand; 1 µM): 98%

C[C@H]1CCN(c2nccc(-c3cnn4ncccc34)n2)C1
remaining binding (binding; 1 µM): 59%

O=C(O)[C@H]1[C@H](Cn2nnc3ccccc3c2=O)CC[C@@H]1C(=O)c1ccc(OCCC2CCOCC2)cc1
remaining binding (cell-free assay, competition with immobilised ligand; 1 µM): 66%

N[C@H]1CCN(c2nccc(-c3cnn4ncccc34)n2)C1
remaining binding (binding; 1 µM): 37%

CN([C@@H]1CCc2c(CC(=O)O)c3cc(S(C)(=O)=O)ccc3n2C1)S(=O)(=O)c1ccc(F)cc1
remaining binding (cell-free assay, competition with immobilised ligand; 1 µM): 100%

O=C(Nc1c[nH]nc1C(=O)NC1CCNCC1)c1cc(F)cc(F)c1
remaining binding (binding, competition with immobilised ligand; 1 µM): 84%
